According to ChEMBL document CHEMBL3091303, “1,3-Dialkyl-substituted tetrahydropyrimido[1,2-f]purine-2,4-diones as multiple target drugs for the potential treatment of neurodegenerative diseases” (Bioorg Med Chem, 2013):

Columns and labels:
Adenosine receptor A2a [1] = target: T1, Adenosine receptor A2a (Homo sapiens, UniProt P29274); assay: Binding affinity to human adenosine A2A receptor
Adenosine receptor A2a [2] = target: T1, Adenosine receptor A2a; assay: Displacement of [3H]MSX-2 from human adenosine A2A receptor expressed in CHO cells; assay type: cell-based
Method in brief: (§1)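 Radioligand binding to human receptors recombinantly expressed in Chinese hamster ovary (CHO) cells. Results are Ki, or % inhibition of radioligand binding at the indicated concentration.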

[3] = target: T2, Amine oxidase [flavin-containing] A (Homo sapiens, UniProt P21397); assay: Inhibition of human MAO-A
T2 sequence (P21397 whole entry): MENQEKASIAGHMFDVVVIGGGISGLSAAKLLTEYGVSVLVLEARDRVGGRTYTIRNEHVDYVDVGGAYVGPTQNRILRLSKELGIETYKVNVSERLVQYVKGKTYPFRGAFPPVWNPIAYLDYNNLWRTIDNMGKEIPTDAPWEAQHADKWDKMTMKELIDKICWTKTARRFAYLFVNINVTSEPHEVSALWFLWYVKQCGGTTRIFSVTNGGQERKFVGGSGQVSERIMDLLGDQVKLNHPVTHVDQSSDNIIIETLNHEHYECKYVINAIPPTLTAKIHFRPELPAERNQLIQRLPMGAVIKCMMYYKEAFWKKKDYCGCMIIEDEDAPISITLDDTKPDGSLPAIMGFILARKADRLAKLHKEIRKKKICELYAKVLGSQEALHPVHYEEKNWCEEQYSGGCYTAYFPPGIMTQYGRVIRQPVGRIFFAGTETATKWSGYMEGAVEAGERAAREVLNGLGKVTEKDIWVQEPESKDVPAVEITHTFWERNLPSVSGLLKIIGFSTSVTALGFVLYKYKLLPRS
Method in brief: (§2)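 Human MAO-A and MAO-B inhibition, screened first at a test concentration of 10 µM.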

Adenosine receptor A1 [4] = target: T3, Adenosine receptor A1 (Homo sapiens, UniProt P30542); assay: Displacement of [3H]CCPA from human adenosine A1 receptor expressed in CHO cells; assay type: cell-based; method in brief: as §1
T3 sequence (P30542 whole entry): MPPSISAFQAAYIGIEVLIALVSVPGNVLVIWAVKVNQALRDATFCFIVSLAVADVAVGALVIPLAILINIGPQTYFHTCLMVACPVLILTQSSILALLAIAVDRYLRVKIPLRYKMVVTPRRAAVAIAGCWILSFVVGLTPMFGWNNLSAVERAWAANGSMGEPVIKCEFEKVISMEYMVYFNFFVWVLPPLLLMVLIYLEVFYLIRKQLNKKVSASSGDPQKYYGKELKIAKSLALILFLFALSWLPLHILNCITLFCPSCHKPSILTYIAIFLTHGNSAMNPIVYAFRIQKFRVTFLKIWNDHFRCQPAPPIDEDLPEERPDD

[5] = target: T4, Adenosine receptor A2b (Homo sapiens) (UniProt P29275); assay: Displacement of [3H]PSB-603 from human adenosine A2B receptor relative to control; design: concentration or dose not given beside the values; details: concentration not given here
T4 sequence (whole entry): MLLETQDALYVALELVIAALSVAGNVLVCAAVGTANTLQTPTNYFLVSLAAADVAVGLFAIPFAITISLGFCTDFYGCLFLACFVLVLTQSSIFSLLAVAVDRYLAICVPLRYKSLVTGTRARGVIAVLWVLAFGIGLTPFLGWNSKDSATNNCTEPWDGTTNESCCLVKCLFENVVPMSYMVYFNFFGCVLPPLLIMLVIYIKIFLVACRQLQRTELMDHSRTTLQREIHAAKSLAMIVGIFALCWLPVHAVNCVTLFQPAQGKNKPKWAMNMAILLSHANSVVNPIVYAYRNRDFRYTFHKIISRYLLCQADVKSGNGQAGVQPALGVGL

[6] = target: T5, Amine oxidase [flavin-containing] B (Homo sapiens, UniProt P27338); assay: Inhibition of human MAO-B
T5 sequence (P27338 whole entry): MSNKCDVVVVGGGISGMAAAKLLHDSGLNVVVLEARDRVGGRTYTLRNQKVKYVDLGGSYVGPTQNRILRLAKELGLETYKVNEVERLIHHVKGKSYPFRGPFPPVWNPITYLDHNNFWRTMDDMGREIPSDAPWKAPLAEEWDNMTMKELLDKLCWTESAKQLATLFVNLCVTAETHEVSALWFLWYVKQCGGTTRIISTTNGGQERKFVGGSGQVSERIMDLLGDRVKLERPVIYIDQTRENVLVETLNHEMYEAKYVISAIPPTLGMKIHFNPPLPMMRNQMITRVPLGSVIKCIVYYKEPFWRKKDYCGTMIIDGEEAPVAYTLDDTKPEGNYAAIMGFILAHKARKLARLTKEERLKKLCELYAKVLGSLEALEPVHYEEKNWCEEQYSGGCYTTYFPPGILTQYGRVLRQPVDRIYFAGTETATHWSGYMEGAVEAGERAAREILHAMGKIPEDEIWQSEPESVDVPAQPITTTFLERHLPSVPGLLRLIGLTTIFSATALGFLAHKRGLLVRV

Adenosine receptor A3 = target: T6, Adenosine receptor A3 (Homo sapiens, UniProt P0DMS8); assay: Displacement of [3H]PSB-11 from human adenosine A3 receptor expressed in CHO cells; assay type: cell-based
T6 sequence (P0DMS8 whole entry): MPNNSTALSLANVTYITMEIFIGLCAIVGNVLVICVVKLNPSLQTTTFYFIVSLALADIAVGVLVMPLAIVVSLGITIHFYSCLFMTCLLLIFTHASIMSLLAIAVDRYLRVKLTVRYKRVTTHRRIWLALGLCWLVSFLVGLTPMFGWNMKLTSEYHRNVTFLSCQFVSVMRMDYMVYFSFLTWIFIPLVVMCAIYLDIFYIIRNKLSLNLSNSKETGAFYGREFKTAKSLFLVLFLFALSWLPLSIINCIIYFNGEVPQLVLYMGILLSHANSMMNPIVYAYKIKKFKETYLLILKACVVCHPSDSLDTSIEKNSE

Adenosine receptor A2a [7] = target: Adenosine receptor A2a (Rattus norvegicus, UniProt P30543); assay: Displacement of [3H]MSX-2 from adenosine A2A receptor in rat brain striatum; assay type: tissue-based
[8] = target: T7, MAO-A (amine oxidase [flavin-containing] A) (Homo sapiens, UniProt P21397); assay: Inhibition of human MAO-A at 10 uM relative to control; method in brief: as §2
T7 sequence (P21397 whole entry): T2 sequence (P21397 whole entry)

[9] = target: T8, Adenosine receptor A1 (Homo sapiens) (UniProt P30542); assay: Displacement of [3H]CCPA from human adenosine A1 receptor expressed in CHO cells relative to control; assay type: cell-based; details: concentration not given here; method in brief: as §1
T8 sequence (whole entry): T3 sequence (P30542 whole entry)

Adenosine receptor A1 [10] = target: T9, Adenosine receptor A1 (Rattus norvegicus, UniProt P25099); assay: Displacement of [3H]CCPA from adenosine A1 receptor in rat brain cortex; assay type: tissue-based
T9 sequence (P25099 whole entry): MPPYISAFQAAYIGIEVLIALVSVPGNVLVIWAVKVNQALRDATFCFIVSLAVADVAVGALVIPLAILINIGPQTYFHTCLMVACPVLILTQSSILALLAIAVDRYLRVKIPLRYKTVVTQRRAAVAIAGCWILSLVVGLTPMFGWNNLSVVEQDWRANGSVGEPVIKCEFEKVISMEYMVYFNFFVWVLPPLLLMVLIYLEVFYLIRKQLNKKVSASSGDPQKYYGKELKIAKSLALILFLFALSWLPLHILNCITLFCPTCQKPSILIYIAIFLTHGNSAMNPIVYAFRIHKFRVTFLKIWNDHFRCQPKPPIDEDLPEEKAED
Method in brief: (§3)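 Radioligand binding to rat A1 receptors in rat brain cortical membrane preparations. Values are given as Ki, or as % inhibition of radioligand binding at the indicated concentration.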

Adenosine receptor A2b = target: T10, Adenosine receptor A2b (Homo sapiens, UniProt P29275); assay: Displacement of [3H]PSB-603 from human adenosine A2B receptor
T10 sequence (P29275 whole entry): T4 sequence (whole entry)

[11] = target: T11, Adenosine receptor A1 (Rattus norvegicus) (UniProt P25099); assay: Displacement of [3H]CCPA from adenosine A1 receptor in rat brain cortex relative to control; assay type: tissue-based; design: concentration or dose not given beside the values; details: concentration not given here; method in brief: as §3
T11 sequence (whole entry): T9 sequence (P25099 whole entry)

[12] = target: T12, Adenosine receptor A3 (Homo sapiens) (UniProt P0DMS8); assay: Displacement of [3H]PSB-11 from human adenosine A3 receptor expressed in CHO cells relative to control; assay type: cell-based; design: concentration or dose not given beside the values; details: concentration not given here
T12 sequence (whole entry): T6 sequence (P0DMS8 whole entry)

[13] = target: T13, MAO-B (amine oxidase [flavin-containing] B) (Homo sapiens, UniProt P27338); assay: Inhibition of human MAO-B at 10 uM relative to control; method in brief: as §2
T13 sequence (P27338 whole entry): T5 sequence (P27338 whole entry)

[14] = tested on: Adenosine receptor A1/A2A (Homo sapiens); assay: Selectivity ratio of Ki for human adenosine A1 receptor to Ki for human adenosine A2A receptor
Rattus norvegicus = species on record: Rattus norvegicus; assay: Selectivity ratio of Ki for adenosine A2A receptor in rat brain striatum to Ki for adenosine A1 receptor in rat brain cortex; assay type: tissue-based
[15] = Ratio of Ki for human adenosine A1 receptor to Ki for adenosine A1 receptor in rat brain cortex; assay type: tissue-based

Sequence of Adenosine receptor A2a (Rattus norvegicus, UniProt P30543) (P30543 whole entry): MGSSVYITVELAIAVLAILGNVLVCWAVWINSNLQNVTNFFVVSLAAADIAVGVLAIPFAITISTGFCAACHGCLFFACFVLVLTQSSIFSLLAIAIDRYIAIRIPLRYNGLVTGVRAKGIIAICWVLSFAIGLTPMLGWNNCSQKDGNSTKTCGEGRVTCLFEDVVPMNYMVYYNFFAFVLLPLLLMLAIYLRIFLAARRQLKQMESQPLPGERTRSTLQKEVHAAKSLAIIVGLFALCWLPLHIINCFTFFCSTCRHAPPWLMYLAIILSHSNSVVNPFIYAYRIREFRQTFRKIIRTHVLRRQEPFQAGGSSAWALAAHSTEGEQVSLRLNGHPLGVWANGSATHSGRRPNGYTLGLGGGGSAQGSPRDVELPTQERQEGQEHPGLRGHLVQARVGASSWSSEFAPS
T1 sequence (P29274 whole entry): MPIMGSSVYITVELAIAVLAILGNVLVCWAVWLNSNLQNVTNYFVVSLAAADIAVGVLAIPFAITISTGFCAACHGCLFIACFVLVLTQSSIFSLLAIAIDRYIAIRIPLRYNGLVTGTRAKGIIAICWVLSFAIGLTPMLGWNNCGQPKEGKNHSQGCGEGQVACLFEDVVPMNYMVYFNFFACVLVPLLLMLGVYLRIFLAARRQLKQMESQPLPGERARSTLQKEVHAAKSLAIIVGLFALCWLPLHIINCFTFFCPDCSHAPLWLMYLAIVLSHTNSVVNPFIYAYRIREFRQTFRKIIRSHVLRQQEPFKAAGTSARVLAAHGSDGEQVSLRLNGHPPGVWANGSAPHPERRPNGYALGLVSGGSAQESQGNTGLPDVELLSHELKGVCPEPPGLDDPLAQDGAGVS

Row | Ki (Adenosine receptor A2a [1]) | Ki (Adenosine receptor A2a [2]) | IC50 [3] | Ki (Adenosine receptor A1 [4]) | inhibition [5] | IC50 [6] | Ki (Adenosine receptor A3) | Ki (Adenosine receptor A2a [7]) | inhibition at 10 µM [8] | inhibition [9] | Ki (Adenosine receptor A1 [10]) | Ki (Adenosine receptor A2b) | inhibition [11] | inhibition [12] | inhibition at 10 µM [13] | Ratio Ki [14] | Ratio Ki (Rattus norvegicus) | Ratio Ki [15] | SMILES
1 | 0.00538 µM | 0.00538 µM | – | – | – | – | – | – | – | – | – | – | – | – | – | – | – | – | C#CCn1c(=O)c2c(nc(/C=C/c3cccc(OC)c3)n2C)n(CCCO)c1=O
2 | – | 2.03 µM | > 10 µM | > 10 µM | 10% | 0.344 µM | 15.2 µM | 0.802 µM | 2% | 21% | 0.432 µM | > 1 µM | – | – | – | – | – | – | Cn1c(=O)c2c(nc3n2CCCN3Cc2cccc(Cl)c2)n(C)c1=O
3 | – | – | > 10 µM | > 10 µM | 1% | 0.218 µM | > 10 µM | 7.23 µM | 14% | 29% | > 25 µM | > 1 µM | 27% | 36% | – | – | – | – | Cn1c(=O)c2c(nc3n2CCCN3Cc2ccc(Cl)cc2)n(C)c1=O
4 | – | 0.284 µM | – | > 10 µM | – | 10 µM | > 10 µM | 0.932 µM | – | 21% | 0.313 µM | 3.86 µM | – | 34% | 46% | > 35 | 3 | – | C#CCn1c(=O)c2c(nc3n2CCCN3c2cccc(Br)c2)n(C)c1=O
5 | – | 1.2 µM | – | 11.6 µM | 3% | > 10 µM | > 1 µM | 0.827 µM | – | – | 0.632 µM | > 1 µM | – | 10% | 2% | – | – | 18 | C#CCn1c(=O)c2c(nc3n2CCCN3CCc2ccccc2)n(C)c1=O
